# “Also recorded” adds a separate entry of the source.
# Experiments:
# [1] = biological target: Taq DNA polymerase (Thermus aquaticus, UniProt P19821); experiment: Taq DNA polymerase inhibition; format: biochemical; details: for inhibitory activity against Taq DNA polymerase (in words): PCR assay
# [2] = system: SRP-ΔΔΔΔ (ΔΔΔΔpdr); experiment: Yeast growth inhibition dose-response, SRP-ΔΔΔΔ; format: cell-based, Saccharomyces cerevisiae; details: 1–128 μM range
# Outline: (§1)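 S. cerevisiae haploid MATa deletion strains (wild-type reference BY4741) were grown in YPD at 25 °C. In a broth microdilution assay, an inoculum of OD620 0.001 (~25,000 cells/mL) was exposed to test compound at 1–128 μM in 1:2 serial dilutions. The zero control was eight technical replicates of 1% (v/v) DMSO.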
# [3] = biological target: M-MLV Reverse Transcriptase (RT-MMLV) (Moloney murine leukemia virus, UniProt P03355); experiment: Retrotranscription inhibition; format: biochemical, myeloid murine leukemia virus
# [4] = system: Δrad9 Δrad52 (ΔΔrad); experiment: Yeast growth inhibition dose-response, Δrad9 Δrad52; format: cell-based, Saccharomyces cerevisiae; details: for cytotoxicity in ΔΔrad (in words): 1–128 μM range; for DNA damage in S. cerevisiae (in words): inferred from hypersensitivity of Δrad9 Δrad52
# Outline: as §1
# Taq DNA polymerase, sequence (P19821 whole entry): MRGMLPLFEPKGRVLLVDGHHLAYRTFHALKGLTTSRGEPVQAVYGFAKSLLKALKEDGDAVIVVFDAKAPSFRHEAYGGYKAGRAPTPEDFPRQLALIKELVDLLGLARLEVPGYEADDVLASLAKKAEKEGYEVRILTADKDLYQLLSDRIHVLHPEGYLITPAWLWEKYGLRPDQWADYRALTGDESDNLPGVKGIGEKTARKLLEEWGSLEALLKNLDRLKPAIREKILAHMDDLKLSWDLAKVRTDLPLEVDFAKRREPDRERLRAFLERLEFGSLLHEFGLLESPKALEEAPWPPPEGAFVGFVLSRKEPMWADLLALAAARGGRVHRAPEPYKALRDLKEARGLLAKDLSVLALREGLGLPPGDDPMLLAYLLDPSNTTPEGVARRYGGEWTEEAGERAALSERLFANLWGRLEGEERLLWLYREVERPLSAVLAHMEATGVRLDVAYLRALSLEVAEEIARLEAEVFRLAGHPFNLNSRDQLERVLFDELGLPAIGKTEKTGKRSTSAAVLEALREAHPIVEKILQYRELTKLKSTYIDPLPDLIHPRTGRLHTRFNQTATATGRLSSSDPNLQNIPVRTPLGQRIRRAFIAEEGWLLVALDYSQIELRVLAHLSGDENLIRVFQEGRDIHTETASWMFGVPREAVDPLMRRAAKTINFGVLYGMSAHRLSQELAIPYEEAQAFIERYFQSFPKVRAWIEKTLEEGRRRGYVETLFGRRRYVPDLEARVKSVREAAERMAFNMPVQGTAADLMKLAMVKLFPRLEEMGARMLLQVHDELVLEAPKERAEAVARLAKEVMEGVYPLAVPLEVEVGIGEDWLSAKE
compound,measurement,setting,value
"O=c1cc(CCl)c2ccc(O)cc2o1 [Compound 2a, 4-(Chloromethyl)-7-hydroxy-2H-chromen-2-one]",inhibitory activity against Taq DNA polymerase (in words),[1],low or null in vitro activity
"O=c1cc(CCl)c2cc(O)ccc2o1 [Compound 2b, 4-(Chloromethyl)-6-hydroxy-2H-chromen-2-one]",inhibitory activity against Taq DNA polymerase (in words),[1],low or null in vitro activity
"O=c1cc(CCl)c2ccc(O)c(O)c2o1 [Compound 2c, 4-(Chloromethyl)-7,8-dihydroxy-2H-chromen-2-one]",IC50,[1],142 ± 3.4 µM
"O=c1cc(CCl)c2c(O)cc(O)cc2o1 [Compound 2d, 4-(Chloromethyl)-5,7-dihydroxy-2H-chromen-2-one]",IC50,[1],20.7 ± 2.1 µM
"CC(=O)Oc1ccc2c(CSC(C)=O)cc(=O)oc2c1 [Compound 3c, 4-((Acetylthio)methyl)-2-oxo-2H-chromen-7-yl acetate]",IC50,[1],48.2 ± 1.2 µM
"CC(=O)SCc1cc(=O)oc2cc(O)ccc12 [Compound 3d, S-((7-Hydroxy-2-oxo-2H-chromen-4-yl)methyl) ethanethioate]",IC50,[1],143 ± 4.22 µM
"CC(=O)SCc1cc(=O)oc2ccc(O)cc12 [Compound 3e, S-((6-Hydroxy-2-oxo-2H-chromen-4-yl)methyl) ethanethioate]",IC50,[1],188 ± 19.4 µM
"COc1ccc2oc(=O)cc(CSC(C)=O)c2c1 [Compound 3f, S-((6-Methoxy-2-oxo-2H-chromen-4-yl)methyl) ethanethioate]",inhibitory activity against Taq DNA polymerase (in words),[1],absence of activity
"CC(=O)Oc1ccc2oc(=O)cc(CSC(C)=O)c2c1 [Compound 3g, 4-((Acetylthio)methyl)-2-oxo-2H-chromen-6-yl acetate]",cytotoxicity in ΔΔΔΔpdr strain (in words),[2],cytotoxic
same,inhibitory activity against Taq DNA polymerase (in words),[1],without activity; also recorded: did not show in vitro activity
"C=CCCOc1ccc2ccc(=O)oc2c1 [Compound 4b, 7-(But-3-en-1-yloxy)-2H-chromen-2-one]",cytotoxicity in ΔΔΔΔpdr strain (in words),[2],cytotoxic
"C=CCCCOc1ccc2ccc(=O)oc2c1 [Compound 4c, 7-(Pent-4-en-1-yloxy)-2H-chromen-2-one]",cytotoxicity in ΔΔΔΔpdr strain (in words),[2],cytotoxic
"O=c1cc(OCCCC2CO2)c2ccccc2o1 (stereo not drawn) [Compound 5a, 4-(3-(Oxiran-2-yl)propoxy)-2H-chromen-2-one]",activity in RT-PCR assay (in words),[3],did not show activity
same,cytotoxicity in ΔΔrad (in words),[4],Cytotoxicity was observed
same,DNA damage in S. cerevisiae (in words),[4],showed DNA damaging activity
"O=c1ccc2ccc(OCCC3CO3)cc2o1 (stereo not drawn) [Compound 5b, 7-(2-(Oxiran-2-yl)ethoxy)-2H-chromen-2-one]",activity in RT-PCR assay (in words),[3],without activity
same,cytotoxicity in ΔΔrad (in words),[4],Cytotoxicity was observed
same,DNA damage in S. cerevisiae (in words),[4],caused DNA damage; also recorded: showed DNA damaging activity
"O=c1ccc2ccc(OCCCC3CO3)cc2o1 (stereo not drawn) [Compound 5c, 7-(3-(Oxiran-2-yl)propoxy)-2H-chromen-2-one]",cytotoxicity in ΔΔrad (in words),[4],Cytotoxicity was observed
same,DNA damage in S. cerevisiae (in words),[4],caused DNA damage; also recorded: showed DNA damaging activity
"CCCCOc1ccc2ccc(=O)oc2c1 [Compound 6a, 7-Butoxy-2H-chromen-2-one]",cytotoxicity in ΔΔΔΔpdr strain (in words),[2],cytotoxic
"CCCCCCOc1ccc2ccc(=O)oc2c1 [Compound 6b, 7-(Hexyloxy)-2H-chromen-2-one]",cytotoxicity in ΔΔΔΔpdr strain (in words),[2],cytotoxic
"CCCCCCCOc1ccc2ccc(=O)oc2c1 [Compound 6c, 7-(Heptyloxy)-2H-chromen-2-one]",cytotoxicity in ΔΔΔΔpdr strain (in words),[2],cytotoxic
"CC(=O)OC[C@@H]1OC(Oc2ccc3ccc(=O)oc3c2)C(OC(C)=O)[C@H](OC(C)=O)C1OC(C)=O (stereo partly drawn) [Compound 7c, (2S,4R)-2-(Acetoxymethyl)-6-((2-oxo-2H-chromen-7-yl)oxy)tetrahydro-2H-pyran-3,4,5-triyl triacetate]",cytotoxicity in ΔΔΔΔpdr strain (in words),[2],cytotoxic

# — paper PMC10373209 (ACS Omega, 2023)
